# “Also recorded” adds a separate entry of the source.
# Assays:
# [1] = molecular target: T1, SaSDH (Staphylococcus aureus shikimate dehydrogenase) (Staphylococcus aureus, UniProt Q5HFG5); experiment: SaSDH enzyme inhibition; type: biochemical; settings: for IC50: 1 mM SHK, 1.54 ng SaSDH, pH 9.0, 37 °C, 30 min; for Mode of inhibition: with respect to SHK
# T1 sequence (Q5HFG5 1-268): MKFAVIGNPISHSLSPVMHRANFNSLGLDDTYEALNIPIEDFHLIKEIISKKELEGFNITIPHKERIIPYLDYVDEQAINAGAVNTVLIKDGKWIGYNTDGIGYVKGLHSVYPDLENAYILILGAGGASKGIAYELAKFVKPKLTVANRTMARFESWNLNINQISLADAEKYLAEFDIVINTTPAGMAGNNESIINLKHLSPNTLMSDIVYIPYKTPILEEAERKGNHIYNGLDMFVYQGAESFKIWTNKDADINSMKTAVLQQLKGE
# [2] = molecular target: T2, SaSDH (Staphylococcus aureus, UniProt Q5HFG5); experiment: Isothermal titration calorimetry; type: binding; settings: ITC, 100 mM Tris-HCl pH 9.0, 25 °C
# T2 sequence (Q5HFG5 1-268): T1 sequence (Q5HFG5 1-268)
# [3] = system: S. aureus; experiment: S. aureus susceptibility, micro-broth two-fold serial dilution; type: cell-based, Staphylococcus aureus
# [4] = system: S. aureus; experiment: Growth / time-kill curves; type: cell-based, Staphylococcus aureus; settings: inhibitor at MIC: 50 μg/mL (-)-gallocatechin gallate, 250 μg/mL rhodiosin
# [5] = system: S. aureus; experiment: Scanning electron microscopy of bacterial morphology; type: cell-based, Staphylococcus aureus; settings: MIC and 1/2 MIC, 1.5 h
# [6] = system: S. aureus; experiment: Cell membrane integrity, Calcein AM/PI staining; type: cell-based, Staphylococcus aureus; settings: MIC, 37 °C, 3 h
# [7] = molecular target: T2, SaSDH; experiment: SaSDH enzyme activity and kinetic parameters for substrates; type: biochemical; settings: substrate varied, co-substrate at saturation, pH 9.0, 37 °C
# Procedure, shortened: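 His-tagged SaSDH (pET-28a(+), E. coli BL21(DE3)pLysS, IPTG induction, Ni-NTA purified). Reverse reaction: NADP+-dependent SHK oxidation, 1.54 ng enzyme, 100 mM Tris-HCl pH 9.0, 37 °C, enzyme-started; A340 every minute for 60 min.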
compound,measurement,setting,value
CC=C1[C@H](O[C@@H]2O[C@H](CO)[C@@H](O)[C@H](O)[C@H]2O)OC=C(C(=O)OC)[C@H]1CC(=O)OC[C@H]1O[C@@H](OCCc2ccc(O)cc2)[C@H](O)[C@@H](O)[C@@H]1O (stereo in doubt) [Specneuzhenide],IC50,[1]; 1 mM NADP,< 100 µM
O=C(O[C@@H]1Cc2c(O)cc(O)cc2O[C@H]1c1cc(O)c(O)c(O)c1)c1cc(O)c(O)c(O)c1 [(-)-Gallocatechin gallate],IC50,[1]; 1 mM NADP,< 100 µM
same,Ki,"[1]; Lineweaver-Burke plots, SHK varied 0.25-4 mM",2.47 µM
same,Mode of inhibition,[1]; Lineweaver-Burke plots,uncompetitive inhibition; also recorded: uncompetitive inhibitor
same,Kd,[2],44.6 µM
same,Antibacterial activity (in words),[3],antibacterial activities
same,Effect on S. aureus growth (time-kill curves),[4],slow bacterial growth
same,Bacterial morphology by SEM,[5],"cell disintegration, cell surface fracturing and wrinkling"
same,Cell membrane integrity (PI-labeled bacteria),[6],cell membrane destruction
COc1ccc([C@@H]2CC(=O)c3c(O)cc(O[C@@H]4O[C@H](CO[C@@H]5O[C@@H](C)[C@H](O)[C@@H](O)[C@H]5O)[C@@H](O)[C@H](O)[C@H]4O)cc3O2)cc1O [Hesperidin],IC50,[1]; 1 mM NADP,< 100 µM
NC(=O)c1ccc[n+]([C@@H]2O[C@H](COP(=O)([O-])OP(=O)(O)OC[C@H]3O[C@@H](n4cnc5c(N)ncnc54)[C@H](OP(=O)(O)O)[C@@H]3O)[C@@H](O)[C@H]2O)c1 [NADP^+],Km,[7],98.2 µM
same,Vmax,[7],3.785 mM/min/µg
O=C(OC[C@H]1O[C@@H](OC(=O)c2cc(O)c(O)c(O)c2)[C@H](OC(=O)c2cc(O)c(O)c(O)c2)[C@@H](OC(=O)c2cc(O)c(O)c(O)c2)[C@@H]1OC(=O)c1cc(O)c(O)c(O)c1)c1cc(O)c(O)c(O)c1 [Pentagalloylglucose],IC50,"[1]; IC50, 1 mM NADP",< 100 µM
same,Antibacterial activity (in words),[3],antibacterial activities
"O=C(O)C1=C[C@@H](O)[C@@H](O)[C@H](O)C1 [SHK, shikimate]",Km,[7],46.1 µM
same,Vmax,[7],3.362 mM/min/µg
"C[C@@H]1O[C@@H](OC[C@H]2O[C@@H](Oc3c(-c4ccc(OCCO)c(OCCO)c4)oc4cc(OCCO)cc(O)c4c3=O)[C@H](O)[C@@H](O)[C@@H]2O)[C@H](O)[C@H](O)[C@H]1O [Troxerutin, reference compound]",IC50,"[1]; IC50, 1 mM NADP",< 100 µM
Rhodiosin,Mode of inhibition,[1]; Lineweaver-Burke plots,competitive inhibition
same,Mode of inhibition,"[1]; Lineweaver-Burke plots, listed as rhodiosin",competitive inhibitor
same,Antibacterial activity (in words),[3],antibacterial activities
same,Effect on S. aureus growth (time-kill curves),[4],completely inhibited S.aureus growth
same,Bacterial morphology by SEM,[5],"cell disintegration, cell surface fracturing and wrinkling"
same,Cell membrane integrity (PI-labeled bacteria),[6],cell membrane destruction
